Source: ChEMBL document CHEMBL5724801, “EUbOPEN Chemogenomics Library - Multiplex” (2024)
Values joined by “and” are separate entries in the source; they are usually repeats but may differ in a detail not shown here. Equal entries are not always repeated.

Test system: Fibroblast
Assay: Multiplex assay against human fibroblast
Assay type: toxicity, cell-based
In short: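 Per cents of healthy-nucleus cells form the tubulin, mitochondrial-mass and membrane-permeability phenotype values. Live cells were stained at seeding with Hoechst33342, BioTracker Green Microtubule Cytoskeleton Dye, MitoTracker Red and Annexin V Alexa Fluor 680. After compound addition they were imaged on a CQ1 microscope at 37°C and 5% CO2, and CellPathfinder machine-learning gating split them into Hoechst high-intensity objects or normal cells, normal cells into healthy, pyknosed or fragmented nuclei, and pyknosed cells into mitotic or apoptotic.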

[1] = 12 h, 1 µM, compound concentration 1 uM
[2] = 12 h, 10 µM, compound concentration 10 uM
[3] = 24 h, 1 µM, compound concentration 1 uM
[4] = 24 h, 10 µM, compound concentration 10 uM
[5] = 48 h, 1 µM, compound concentration 1 uM
[6] = 48 h, 10 µM, compound concentration 10 uM

With `CC(F)(F)CN1CCOc2c(nn(-c3ccccc3Cl)c2-c2ccc(Cl)cc2)C1=O` the “Population Apoptotic (%)” value [1] was 42% and 31%, the “Population Healthy Nuclei (%)” value [1] was 66% and 48% and the “Population Hoechst High Intensity Objects (%)” value [1] was 0%. The “Population Membrane Permeable-Phenotype (%)” value [1] was 1%, the “Population Mitochondria Different-Phenotype (%)” value [1] was 4% and 10% and the “Population Mitotic Cells (%)” value [1] was 57% and 68%. For the same compound, the “Population Normal (%)” value [1] was 99% and 93%, the “Population Pyknosed Nuclei (%)” value [1] was 15% and 25% and the “Population Tubulin-Different-Phenotype (%)” value [1] was 61%. The “Total Cell Count” value [1] was 125 and 122, the “Population Apoptotic (%)” value [2] was 47% and 30% and the “Population Healthy Nuclei (%)” value [2] was 66% and 53%. For the same compound, the “Population Hoechst High Intensity Objects (%)” value [2] was 1% and 5%, the “Population Membrane Permeable-Phenotype (%)” value [2] was 0% and 2% and the “Population Mitochondria Different-Phenotype (%)” value [2] was 19% and 8%. The “Population Mitotic Cells (%)” value [2] was 52% and 70%, the “Population Normal (%)” value [2] was 98% and 94% and the “Population Pyknosed Nuclei (%)” value [2] was 17% and 15%. The “Population Tubulin-Different-Phenotype (%)” value [2] was 49% and 57%, the “Total Cell Count” value [2] was 109 and 134 and the “Population Apoptotic (%)” value [3] was 61% and 64%. For the same compound, the “Population Healthy Nuclei (%)” value [3] was 65% and 52%, the “Population Hoechst High Intensity Objects (%)” value [3] was 1% and 4% and the “Population Membrane Permeable-Phenotype (%)” value [3] was 1%. For the same compound, the “Population Mitochondria Different-Phenotype (%)” value [3] was 2% and 10%, the “Population Mitotic Cells (%)” value [3] was 38% and 36% and the “Population Normal (%)” value [3] was 98% and 95%. For the same compound, the “Population Pyknosed Nuclei (%)” value [3] was 15% and 20%, the “Population Tubulin-Different-Phenotype (%)” value [3] was 75% and the “Total Cell Count” value [3] was 119 and 129. The “Population Apoptotic (%)” value [4] was 33% and 35%, the “Population Healthy Nuclei (%)” value [4] was 65% and 54% and the “Population Hoechst High Intensity Objects (%)” value [4] was 0% and 1%. The “Population Membrane Permeable-Phenotype (%)” value [4] was 0% and 6%, the “Population Mitochondria Different-Phenotype (%)” value [4] was 26% and 10% and the “Population Mitotic Cells (%)” value [4] was 66% and 64%. For the same compound, the “Population Normal (%)” value [4] was 99% and 98%, the “Population Pyknosed Nuclei (%)” value [4] was 10% and 14% and the “Population Tubulin-Different-Phenotype (%)” value [4] was 58% and 60%. For the same compound, the “Total Cell Count” value [4] was 111 and 121, the “Population Apoptotic (%)” value [5] was 56% and 40% and the “Population Healthy Nuclei (%)” value [5] was 63% and 53%. The “Population Hoechst High Intensity Objects (%)” value [5] was 1% and 4%, the “Population Membrane Permeable-Phenotype (%)” value [5] was 4% and 1% and the “Population Mitotic Cells (%)” value [5] was 43% and 60%. For the same compound, the “Population Normal (%)” value [5] was 98% and 95%, the “Population Pyknosed Nuclei (%)” value [5] was 11% and 7% and the “Population Tubulin-Different-Phenotype (%)” value [5] was 35% and 72%. For the same compound, the “Total Cell Count” value [5] was 136 and 135, the “Population Apoptotic (%)” value [6] was 78% and 54% and the “Population Healthy Nuclei (%)” value [6] was 56% and 54%. The “Population Hoechst High Intensity Objects (%)” value [6] was 1%, the “Population Membrane Permeable-Phenotype (%)” value [6] was 0% and 3% and the “Population Mitotic Cells (%)” value [6] was 21% and 45%. For the same compound, the “Population Normal (%)” value [6] was 98%, the “Population Pyknosed Nuclei (%)” value [6] was 11% and 7% and the “Population Tubulin-Different-Phenotype (%)” value [6] was 57%. For the same compound, the “Total Cell Count” value [6] was 120 and 141.
For `Cc1ccc(C(C)(O)c2nc3ccccc3s2)c(C)c1` (centres undefined), the “Population Apoptotic (%)” value [1] was 50% and 44%, the “Population Fragmented Nuclei (%)” value [1] was 8% and 22% and the “Population Healthy Nuclei (%)” value [1] was 78% and 48%. For the same compound, the “Population Hoechst High Intensity Objects (%)” value [1] was 0% and 5%, the “Population Membrane Permeable-Phenotype (%)” value [1] was 0% and 3% and the “Population Mitochondria Different-Phenotype (%)” value [1] was 5% and 6%. For the same compound, the “Population Mitotic Cells (%)” value [1] was 50% and 56%, the “Population Normal (%)” value [1] was 99% and 95% and the “Population Pyknosed Nuclei (%)” value [1] was 12% and 29%. For the same compound, the “Population Tubulin-Different-Phenotype (%)” value [1] was 29% and 36%, the “Total Cell Count” value [1] was 125 and 180 and the “Population Apoptotic (%)” value [2] was 44% and 22%. For the same compound, the “Population Fragmented Nuclei (%)” value [2] was 11% and 31%, the “Population Healthy Nuclei (%)” value [2] was 72% and 43% and the “Population Hoechst High Intensity Objects (%)” value [2] was 1% and 7%. For the same compound, the “Population Membrane Permeable-Phenotype (%)” value [2] was 0% and 15%, the “Population Mitochondria Different-Phenotype (%)” value [2] was 5% and 6% and the “Population Mitotic Cells (%)” value [2] was 56% and 77%. The “Population Normal (%)” value [2] was 98% and 92%, the “Population Pyknosed Nuclei (%)” value [2] was 16% and 25% and the “Population Tubulin-Different-Phenotype (%)” value [2] was 24% and 60%. For the same compound, the “Total Cell Count” value [2] was 153 and 149, the “Population Apoptotic (%)” value [3] was 31% and 47% and the “Population Fragmented Nuclei (%)” value [3] was 13% and 25%. For the same compound, the “Population Healthy Nuclei (%)” value [3] was 73% and 54%, the “Population Hoechst High Intensity Objects (%)” value [3] was 0% and 5% and the “Population Membrane Permeable-Phenotype (%)” value [3] was 2% and 11%. The “Population Mitochondria Different-Phenotype (%)” value [3] was 7% and 5%, the “Population Mitotic Cells (%)” value [3] was 68% and 52% and the “Population Normal (%)” value [3] was 99% and 94%. The “Population Pyknosed Nuclei (%)” value [3] was 13% and 20%, the “Population Tubulin-Different-Phenotype (%)” value [3] was 22% and 43% and the “Total Cell Count” value [3] was 139 and 173. For the same compound, the “Population Apoptotic (%)” value [4] was 55% and 38%, the “Population Fragmented Nuclei (%)” value [4] was 13% and 27% and the “Population Healthy Nuclei (%)” value [4] was 74% and 46%. For the same compound, the “Population Hoechst High Intensity Objects (%)” value [4] was 4% and 6%, the “Population Membrane Permeable-Phenotype (%)” value [4] was 3% and 12% and the “Population Mitochondria Different-Phenotype (%)” value [4] was 6% and 9%. The “Population Mitotic Cells (%)” value [4] was 44% and 61%, the “Population Normal (%)” value [4] was 95% and 93% and the “Population Pyknosed Nuclei (%)” value [4] was 12% and 25%. The “Population Tubulin-Different-Phenotype (%)” value [4] was 24% and 61%, the “Total Cell Count” value [4] was 152 and 143 and the “Population Apoptotic (%)” value [5] was 33% and 50%. The “Population Fragmented Nuclei (%)” value [5] was 16% and 28%, the “Population Healthy Nuclei (%)” value [5] was 73% and 57% and the “Population Hoechst High Intensity Objects (%)” value [5] was 4% and 3%. The “Population Membrane Permeable-Phenotype (%)” value [5] was 0% and 5%, the “Population Mitochondria Different-Phenotype (%)” value [5] was 3% and 6% and the “Population Mitotic Cells (%)” value [5] was 66% and 50%. For the same compound, the “Population Normal (%)” value [5] was 95% and 96%, the “Population Pyknosed Nuclei (%)” value [5] was 9% and 14% and the “Population Tubulin-Different-Phenotype (%)” value [5] was 16% and 39%. The “Total Cell Count” value [5] was 129 and 174, the “Population Apoptotic (%)” value [6] was 53% and 43% and the “Population Fragmented Nuclei (%)” value [6] was 22% and 34%. For the same compound, the “Population Healthy Nuclei (%)” value [6] was 68% and 53%, the “Population Hoechst High Intensity Objects (%)” value [6] was 7% and the “Population Membrane Permeable-Phenotype (%)” value [6] was 2% and 7%. The “Population Mitochondria Different-Phenotype (%)” value [6] was 6% and 7%, the “Population Mitotic Cells (%)” value [6] was 46% and 56% and the “Population Normal (%)” value [6] was 92%. For the same compound, the “Population Pyknosed Nuclei (%)” value [6] was 9% and 12%, the “Population Tubulin-Different-Phenotype (%)” value [6] was 27% and 64% and the “Total Cell Count” value [6] was 156 and 143.
